Assay results: ChEMBL document CHEMBL1154853, “New 1,3-oxazolo[4,5-c]quinoline derivatives: synthesis and evaluation of antibacterial and antituberculosis properties” (2010)
Converted amounts (≈) assume the structure as drawn. “And” between values parts separate entries of the source, which are not always exact repeats. Equal entries are not always repeated.

Experiments:
Type in all cases: functional
[1] = system: Klebsiella pneumoniae; assay: Antimicrobial activity against Klebsiella pneumoniae after 16 to 18 hrs by serial dilution method
Summary of the method: (§1)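 Tube broth dilution: serial drug dilutions in Mueller Hinton broth, pH adjusted to 5.0 with phosphate buffer. A standardized bacterial suspension was inoculated and incubated 16-18 h at 37 °C. MIC was read as the lowest drug concentration with no visible growth. Ciprofloxacin served as the reference.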

[2] = system: Escherichia coli; assay: Antimicrobial activity against Escherichia coli […] at MIC after 3 to 4 days by disc diffusion method
[3] = system: Pseudomonas aeruginosa; assay: Antimicrobial activity against Pseudomonas aeruginosa ATTC 27853 after 16 to 18 hrs by serial dilution method; summary of the method: as §1
[4] = system: Mycobacterium tuberculosis; assay: Antitubercular activity against Mycobacterium tuberculosis H37Rv at MIC after 24 hrs by broth microdilution method
Summary of the method: (§2)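 M. tuberculosis H37Rv grown in Middlebrook 7H9 with 10% OADC, diluted to McFarland 1, 50 µl added to 150 µl fresh medium. Compounds from 2 mg/mL DMF stocks tested at 1, 10 and 100 µg/mL; DMF-only controls. 7 days at 37 °C, then 0.01% resazurin added with 24 h further incubation. MIC = lowest concentration preventing blue-to-pink change.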

[5] = system: Klebsiella pneumoniae; assay: Antimicrobial activity against Klebsiella pneumoniae at MIC after 3 to 4 days by disc diffusion method
[6] = system: Mycobacterium tuberculosis; assay: Antitubercular activity against Mycobacterium tuberculosis H37Rv after 24 hrs by broth microdilution method; summary of the method: as §2
[7] = system: Escherichia coli; assay: Antimicrobial activity against Escherichia coli […] after 16 to 18 hrs by serial dilution method; summary of the method: as §1
[8] = system: Pseudomonas aeruginosa; assay: Antimicrobial activity against Pseudomonas aeruginosa ATTC 27853 at MIC after 3 to 4 days by disc diffusion method
[9] = system: Staphylococcus aureus; assay: Antimicrobial activity against Staphylococcus aureus […] after 16 to 18 hrs by serial dilution method; summary of the method: as §1
[10] = system: Staphylococcus aureus; assay: Antimicrobial activity against Staphylococcus aureus […] at MIC after 3 to 4 days by disc diffusion method

Row | SMILES | MIC [1] [µg/mL] | diameter of the inhibition zone (DIZ) [2] | MIC [3] [µg/mL] | inhibition (INH) [4] [%] | diameter of the inhibition zone (DIZ) [5] | MIC [6] [µg/mL] | MIC [7] [µg/mL] | diameter of the inhibition zone (DIZ) [8] | MIC [9] [µg/mL] | diameter of the inhibition zone (DIZ) [10]
1 | CCCCCNc1nc2c(-c3cccc(F)c3)nc3ccccc3c2o1 | 12.5 (≈ 35.8 µM) | 24 mm | 12.5 (≈ 35.8 µM) | 95 | 12 mm | 10 (≈ 28.6 µM) | 6.25 (≈ 17.9 µM) | 14 mm | 12.5 (≈ 35.8 µM) | 11 mm
2 | Fc1ccc(-c2nc3ccccc3c3oc(Nc4cccc(Cl)c4)nc23)cc1 | 6.25 (≈ 16 µM) | 26 mm | 6.25 (≈ 16 µM) | 99 | 21 mm | 1 (≈ 2.57 µM) | 6.25 (≈ 16 µM) | 24 mm | 6.25 (≈ 16 µM) | 22 mm
3 | N#Cc1cccc(NC(=O)Nc2c(-c3cccc(F)c3)nc3ccccc3c2O)c1 | 6.25 (≈ 15.7 µM) | 23 mm | 6.25 (≈ 15.7 µM) | 0 | 18 mm | > 100 | 6.25 (≈ 15.7 µM) | 19 mm | 6.25 (≈ 15.7 µM) | 19 mm
4 | CO[C@H]1/C=C/O[C@@]2(C)Oc3c(C)c(O)c4c(O)c(c(/C=N/N5CCN(C)CC5)c(O)c4c3C2=O)NC(=O)/C(C)=C\C=C\[C@H](C)[C@H](O)[C@@H](C)[C@@H](O)[C@@H](C)[C@H](OC(C)=O)[C@@H]1C [RIFAMPIN] |  |  |  | 99 |  | 0.5 (≈ 0.608 µM) |  |  |  | 
5 | Fc1ccc(-c2nc3ccccc3c3oc(NCc4ccccc4)nc23)cc1 | 6.25 (≈ 16.9 µM) | 24 mm | 6.25 (≈ 16.9 µM) | 95 | 19 mm | 10 (≈ 27.1 µM) | 6.25 (≈ 16.9 µM) | 24 mm | 6.25 (≈ 16.9 µM) | 21 mm
6 | O=C(NCc1ccccc1)Nc1c(-c2ccc(F)cc2)nc2ccccc2c1O | 50 (≈ 129 µM) | <10 mm | 50 (≈ 129 µM) | 95 | <10 mm | 10 (≈ 25.8 µM) | 50 (≈ 129 µM) | <10 mm | 6.25 (≈ 16.1 µM) | 16 mm
7 | NNC(=O)c1ccncc1 [ISONIAZID] |  |  |  | 95 |  | 1.5 (≈ 10.9 µM) |  |  |  | 
8 | O=C(Nc1ccc(F)cc1)Nc1c(-c2cccc(F)c2)nc2ccccc2c1O | 6.25 (≈ 16 µM) | 21 mm | 6.25 (≈ 16 µM) | 95 | 16 mm | 10 (≈ 25.6 µM) | 6.25 (≈ 16 µM) | 19 mm | 6.25 (≈ 16 µM) | 20 mm
9 | Cc1cc(C)cc(NC(=O)Nc2c(-c3ccc(F)cc3)nc3ccccc3c2O)c1 | 50 (≈ 125 µM) | <10 mm | 50 (≈ 125 µM) | 0 | <10 mm | > 100 | 50 (≈ 125 µM) | <10 mm | 50 (≈ 125 µM) | <10 mm
10 | Fc1cccc(-c2nc3ccccc3c3oc(NCCc4ccccc4)nc23)c1 | 50 (≈ 130 µM) | <10 mm | 50 (≈ 130 µM) | 0 | <10 mm | > 100 | 50 (≈ 130 µM) | <10 mm | 50 (≈ 130 µM) | <10 mm
11 | O=C(O)c1cn(C2CC2)c2cc(N3CCNCC3)c(F)cc2c1=O [CIPROFLOXACIN] | 6.25 (≈ 18.9 µM) | 28 mm and 29 mm |  |  | 25 mm and 22 mm |  |  | 31 mm and 25 mm |  | 26 mm and 24 mm
